ChEMBL document CHEMBL4689842, “EUbOPEN Chemogenomics Library wave 1” (2021)

Test system: U2OS
Assay: Multiplex assay against U2OS
Format: toxicity, cell-based
Conditions: human
Procedure, shortened: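 Live cells carried four stains from seeding: Hoechst33342, BioTracker Green Microtubule Cytoskeleton Dye, MitoTracker Red and Annexin V Alexa Fluor 680. They were imaged on a CQ1 microscope at 37°C and 5% CO2 after compound addition. Using CellPathfinder machine-learning gating, cells were split into Hoechst high-intensity objects or normal cells, normal cells into healthy, pyknosed or fragmented nuclei, and pyknosed cells into mitotic or apoptotic; tubulin, mitochondrial-mass and membrane-permeability phenotypes are per cents of healthy-nucleus cells.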

[1] = 12 h, 1 µM, compound concentration 1 uM, replicate 1
[2] = 12 h, 1 µM, compound concentration 1 uM, replicate 2
[3] = 12 h, 10 µM, compound concentration 10 uM, replicate 1
[4] = 12 h, 10 µM, compound concentration 10 uM, replicate 2
[5] = 24 h, 1 µM, compound concentration 1 uM, replicate 1
[6] = 24 h, 1 µM, compound concentration 1 uM, replicate 2
[7] = 24 h, 10 µM, compound concentration 10 uM, replicate 1
[8] = 24 h, 10 µM, compound concentration 10 uM, replicate 2
[9] = 48 h, 1 µM, compound concentration 1 uM, replicate 1
[10] = 48 h, 1 µM, compound concentration 1 uM, replicate 2
[11] = 48 h, 10 µM, compound concentration 10 uM, replicate 1
[12] = 48 h, 10 µM, compound concentration 10 uM, replicate 2

SMILES: COc1cc(-n2cnc3cc(-c4ccc(Cl)cc4)sc3c2=O)ccc1OCCN1CCCC1
- Population Apoptotic (%) [1]: 45%
- Population Fragmented Nuclei (%) [1]: 12%
- Population Healthy Nuclei (%) [1]: 70%
- Population Hoechst High Intensity Objects (%) [1]: 9%
- Population Membrane Permeable-Phenotype (%) [1]: 9%
- Population Mitochondria Different-Phenotype (%) [1]: 63%
- Population Mitotic Cells (%) [1]: 54%
- Population Normal (%) [1]: 90%
- Population Pyknosed Nuclei (%) [1]: 16%
- Population Tubulin-Different-Phenotype (%) [1]: 65%
- Total Cell Count [1]: 157
- Population Apoptotic (%) [2]: 71%
- Population Fragmented Nuclei (%) [2]: 11%
- Population Healthy Nuclei (%) [2]: 77%
- Population Hoechst High Intensity Objects (%) [2]: 16%
- Population Membrane Permeable-Phenotype (%) [2]: 10%
- Population Mitochondria Different-Phenotype (%) [2]: 44%
- Population Mitotic Cells (%) [2]: 28%
- Population Normal (%) [2]: 84%
- Population Pyknosed Nuclei (%) [2]: 11%
- Population Tubulin-Different-Phenotype (%) [2]: 34%
- Total Cell Count [2]: 78
- Population Apoptotic (%) [3]: 72%
- Population Fragmented Nuclei (%) [3]: 32%
- Population Healthy Nuclei (%) [3]: 13%
- Population Hoechst High Intensity Objects (%) [3]: 10%
- Population Membrane Permeable-Phenotype (%) [3]: 61%
- Population Mitochondria Different-Phenotype (%) [3]: 100%
- Population Mitotic Cells (%) [3]: 27%
- Population Normal (%) [3]: 90%
- Population Pyknosed Nuclei (%) [3]: 54%
- Population Tubulin-Different-Phenotype (%) [3]: 100%
- Total Cell Count [3]: 144
- Population Apoptotic (%) [4]: 26%
- Population Fragmented Nuclei (%) [4]: 22%
- Population Healthy Nuclei (%) [4]: 57%
- Population Hoechst High Intensity Objects (%) [4]: 8%
- Population Membrane Permeable-Phenotype (%) [4]: 34%
- Population Mitochondria Different-Phenotype (%) [4]: 93%
- Population Mitotic Cells (%) [4]: 73%
- Population Normal (%) [4]: 91%
- Population Pyknosed Nuclei (%) [4]: 19%
- Population Tubulin-Different-Phenotype (%) [4]: 97%
- Total Cell Count [4]: 75
- Population Apoptotic (%) [5]: 56%
- Population Fragmented Nuclei (%) [5]: 6%
- Population Healthy Nuclei (%) [5]: 76%
- Population Hoechst High Intensity Objects (%) [5]: 6%
- Population Membrane Permeable-Phenotype (%) [5]: 8%
- Population Mitochondria Different-Phenotype (%) [5]: 45%
- Population Mitotic Cells (%) [5]: 43%
- Population Normal (%) [5]: 93%
- Population Pyknosed Nuclei (%) [5]: 16%
- Population Tubulin-Different-Phenotype (%) [5]: 42%
- Total Cell Count [5]: 175
- Population Apoptotic (%) [6]: 62%
- Population Fragmented Nuclei (%) [6]: 16%
- Population Healthy Nuclei (%) [6]: 71%
- Population Hoechst High Intensity Objects (%) [6]: 10%
- Population Membrane Permeable-Phenotype (%) [6]: 6%
- Population Mitochondria Different-Phenotype (%) [6]: 25%
- Population Mitotic Cells (%) [6]: 37%
- Population Normal (%) [6]: 89%
- Population Pyknosed Nuclei (%) [6]: 12%
- Population Tubulin-Different-Phenotype (%) [6]: 21%
- Total Cell Count [6]: 83
- Population Apoptotic (%) [7]: 95%
- Population Fragmented Nuclei (%) [7]: 48%
- Population Healthy Nuclei (%) [7]: 3%
- Population Hoechst High Intensity Objects (%) [7]: 11%
- Population Membrane Permeable-Phenotype (%) [7]: 100%
- Population Mitochondria Different-Phenotype (%) [7]: 100%
- Population Mitotic Cells (%) [7]: 4%
- Population Normal (%) [7]: 88%
- Population Pyknosed Nuclei (%) [7]: 47%
- Population Tubulin-Different-Phenotype (%) [7]: 100%
- Total Cell Count [7]: 147
- Population Apoptotic (%) [8]: 47%
- Population Fragmented Nuclei (%) [8]: 24%
- Population Healthy Nuclei (%) [8]: 52%
- Population Hoechst High Intensity Objects (%) [8]: 14%
- Population Membrane Permeable-Phenotype (%) [8]: 42%
- Population Mitochondria Different-Phenotype (%) [8]: 89%
- Population Mitotic Cells (%) [8]: 52%
- Population Normal (%) [8]: 85%
- Population Pyknosed Nuclei (%) [8]: 23%
- Population Tubulin-Different-Phenotype (%) [8]: 81%
- Total Cell Count [8]: 74
- Population Apoptotic (%) [9]: 59%
- Population Fragmented Nuclei (%) [9]: 10%
- Population Hoechst High Intensity Objects (%) [9]: 3%
- Population Membrane Permeable-Phenotype (%) [9]: 7%
- Population Mitochondria Different-Phenotype (%) [9]: 28%
- Population Mitotic Cells (%) [9]: 40%
- Population Normal (%) [9]: 96%
- Population Pyknosed Nuclei (%) [9]: 14%
- Population Tubulin-Different-Phenotype (%) [9]: 31%
- Total Cell Count [9]: 187
- Population Apoptotic (%) [10]: 63%
- Population Fragmented Nuclei (%) [10]: 12%
- Population Healthy Nuclei (%) [10]: 74%
- Population Hoechst High Intensity Objects (%) [10]: 5%
- Population Membrane Permeable-Phenotype (%) [10]: 21%
- Population Mitochondria Different-Phenotype (%) [10]: 31%
- Population Mitotic Cells (%) [10]: 36%
- Population Normal (%) [10]: 94%
- Population Pyknosed Nuclei (%) [10]: 13%
- Population Tubulin-Different-Phenotype (%) [10]: 19%
- Total Cell Count [10]: 79
- Population Apoptotic (%) [11]: 97%
- Population Fragmented Nuclei (%) [11]: 33%
- Population Healthy Nuclei (%) [11]: 7%
- Population Hoechst High Intensity Objects (%) [11]: 20%
- Population Membrane Permeable-Phenotype (%) [11]: 88%
- Population Mitochondria Different-Phenotype (%) [11]: 100%
- Population Mitotic Cells (%) [11]: 2%
- Population Normal (%) [11]: 79%
- Population Pyknosed Nuclei (%) [11]: 59%
- Population Tubulin-Different-Phenotype (%) [11]: 100%
- Total Cell Count [11]: 189
- Population Apoptotic (%) [12]: 53%
- Population Fragmented Nuclei (%) [12]: 25%
- Population Healthy Nuclei (%) [12]: 59%
- Population Hoechst High Intensity Objects (%) [12]: 5%
- Population Membrane Permeable-Phenotype (%) [12]: 56%
- Population Mitochondria Different-Phenotype (%) [12]: 96%
- Population Mitotic Cells (%) [12]: 46%
- Population Normal (%) [12]: 94%
- Population Pyknosed Nuclei (%) [12]: 15%
- Population Tubulin-Different-Phenotype (%) [12]: 96%
- Total Cell Count [12]: 87
